Values joined by “and” are separate entries in the source; they are usually repeats but may differ in a detail not shown here. Identical values can stand only once.
Key:
Rattus norvegicus [1] = experiment: Inhibition of plasma triglycerides in normolipidemic rats after 24 h of 50 mg/kg oral dosing; no significant change; type: functional, organism-based; set-up: dose 50 mg/kg
Method in brief: (§1)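 Overnight-fasted normolipidemic rats received a single oral dose in cornstarch vehicle. Blood was drawn at 2, 6 and 24 h post-dose and assayed for triglycerides and total cholesterol, with free access to food after the 6 h sample. Value is mean percent inhibition versus a separate vehicle-treated group, unpaired t test p < 0.05, NS = no significant change, N = 6.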

[2] = molecular target: T1, Microsomal triglyceride transfer protein large subunit (Homo sapiens, UniProt P55157); experiment: In vitro inhibitory activity against MTP using MTP transfer assay
T1 sequence (P55157 whole entry): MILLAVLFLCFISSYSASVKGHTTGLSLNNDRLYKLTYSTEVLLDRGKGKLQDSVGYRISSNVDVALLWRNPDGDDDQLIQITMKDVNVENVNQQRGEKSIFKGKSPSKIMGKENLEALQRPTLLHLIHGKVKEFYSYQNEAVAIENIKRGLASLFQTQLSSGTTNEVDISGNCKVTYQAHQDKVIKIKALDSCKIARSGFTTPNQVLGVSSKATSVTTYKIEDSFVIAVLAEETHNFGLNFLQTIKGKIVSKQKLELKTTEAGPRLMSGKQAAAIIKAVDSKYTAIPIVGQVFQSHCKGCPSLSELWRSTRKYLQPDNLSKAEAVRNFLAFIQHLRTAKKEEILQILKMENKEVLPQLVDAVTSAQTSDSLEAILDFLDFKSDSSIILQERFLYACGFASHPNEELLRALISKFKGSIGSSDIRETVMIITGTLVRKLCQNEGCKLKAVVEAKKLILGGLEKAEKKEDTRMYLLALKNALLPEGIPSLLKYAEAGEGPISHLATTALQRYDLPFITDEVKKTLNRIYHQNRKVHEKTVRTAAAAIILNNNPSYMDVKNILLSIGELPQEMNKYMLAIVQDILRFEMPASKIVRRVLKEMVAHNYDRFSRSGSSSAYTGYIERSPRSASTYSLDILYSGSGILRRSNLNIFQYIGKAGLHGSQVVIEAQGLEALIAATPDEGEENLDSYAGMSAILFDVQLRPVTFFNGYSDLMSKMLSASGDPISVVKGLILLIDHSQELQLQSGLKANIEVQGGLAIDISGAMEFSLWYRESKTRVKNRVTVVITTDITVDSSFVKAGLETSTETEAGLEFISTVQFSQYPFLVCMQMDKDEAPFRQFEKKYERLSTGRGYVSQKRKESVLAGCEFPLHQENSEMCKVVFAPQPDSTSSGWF

Rattus norvegicus [3] = experiment: Inhibition of total cholesterol in normolipidemic rats after 6 h of […] mg/kg oral dosing; no significant change; type: functional, organism-based; set-up: dose 50 mg/kg
Rattus norvegicus [4] = experiment: Inhibition of plasma triglycerides in normolipidemic rats after 6 h of […] mg/kg oral dosing; no significant change; type: functional, organism-based; set-up: dose 50 mg/kg
Rattus norvegicus [5] = experiment: Inhibition of plasma triglycerides in normolipidemic rats after 2 hr of 50 mg/kg oral dosing; no significant change; type: functional, organism-based; set-up: dose 50 mg/kg; method in brief: as §1
Rattus norvegicus [6] = experiment: Inhibition of total cholesterol in normolipidemic rats after 2 hr of 50 mg/kg oral dosing; no significant change; type: functional, organism-based; set-up: dose 50 mg/kg; method in brief: as §1
Rattus norvegicus [7] = experiment: Inhibition of total cholesterol in normolipidemic rats after 24 hr of 50 mg/kg oral dosing; no significant change; type: functional, organism-based; set-up: dose 50 mg/kg; method in brief: as §1
Rattus norvegicus [8] = experiment: Inhibition of total cholesterol in normolipidemic rats after 2 h of 5 mg/kg oral dosing; type: functional; method in brief: as §1
Rattus norvegicus [9] = experiment: Inhibition of total cholesterol in normolipidemic rats after 6 hr of 50 mg/kg oral dosing; type: functional; method in brief: as §1
Rattus norvegicus [10] = experiment: Inhibition of plasma triglycerides in normolipidemic rats after 6 hr of 50 mg/kg oral dosing; type: functional; method in brief: as §1
Rattus norvegicus [11] = experiment: Inhibition of total cholesterol in normolipidemic rats after 6 hr of 5 mg/kg oral dosing; type: functional; method in brief: as §1
Rattus norvegicus [12] = experiment: Inhibition of plasma triglycerides in normolipidemic rats after 2 hr of 50 mg/kg oral dosing; type: functional; method in brief: as §1
Rattus norvegicus [13] = experiment: Inhibition of plasma triglycerides in normolipidemic rats after 24 hr of 5 mg/kg oral dosing; no significant change; type: functional, organism-based; set-up: dose 5 mg/kg; method in brief: as §1
Rattus norvegicus [14] = experiment: Inhibition of total cholesterol in normolipidemic rats after 24 hr of 5 mg/kg oral dosing; no significant change; type: functional, organism-based; set-up: dose 5 mg/kg; method in brief: as §1
Rattus norvegicus [15] = experiment: Inhibition of total cholesterol in normolipidemic rats after 2 hr of 50 mg/kg oral dosing; type: functional; method in brief: as §1
Rattus norvegicus [16] = experiment: Inhibition of plasma triglycerides in normolipidemic rats after 2 hr of 5 mg/kg oral dosing; type: functional; method in brief: as §1
Rattus norvegicus [17] = experiment: Inhibition of plasma triglycerides in normolipidemic rats after 6 h of 5 mg/kg oral dosing; type: functional; method in brief: as §1
[18] = molecular target: Apolipoprotein B-100 (Homo sapiens) (UniProt P04114); experiment: Inhibition of apolipoprotein B (apoB) secreted by human hepatoma cells (Hep G2) at 100 nM
Rattus norvegicus [19] = experiment: Inhibition of plasma triglycerides in normolipidemic rats after 24 hr of 50 mg/kg oral dosing; type: functional; method in brief: as §1
Rattus norvegicus [20] = experiment: (§2) Inhibition of total cholesterol in normolipidemic rats after 24 hr of 50 mg/kg oral dosing; type: functional; method in brief: as §1
Rattus norvegicus [21] = experiment: Inhibition of plasma triglycerides in normolipidemic rats after 24 hr of 50 mg/kg oral dosing; No significant change; type: functional, organism-based; set-up: dose 50 mg/kg; method in brief: as §1
Canis familiaris [22] = experiment: Inhibition of plasma total triglycerides in the normolipidemic dogs after day 2 of oral administration of 5 mg/kg/day.; type: functional, Canis lupus familiaris
Method in brief: (§3)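 Normolipidemic dogs dosed once daily for 4 days by oral gavage, compound suspended in cornstarch vehicle. Plasma sampled 24 h after dosing on days 0, 2, 3 and 4, assayed for triglycerides and total cholesterol (mg/dL). Mean percent inhibition versus day-0 level is given for treated dogs; n = 6 per group; significance by one-way ANOVA, p < 0.05.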

Canis familiaris [23] = experiment: Inhibition of plasma total triglycerides in the normolipidemic dogs after day 0 of oral administration of 5 mg/kg/day.; type: functional, Canis lupus familiaris; method in brief: as §3
Canis familiaris [24] = experiment: Inhibition of plasma total cholesterol in the normolipidemic dogs after day 3 of oral administration of 5 mg/kg/day.; type: functional, Canis lupus familiaris; method in brief: as §3
Canis familiaris [25] = experiment: Inhibition of plasma total cholesterol in the normolipidemic dogs after day 4 of oral administration of 5 mg/kg/day; type: functional, Canis lupus familiaris; method in brief: as §3
Rattus norvegicus [26] = experiment: Inhibition of plasma triglycerides in normolipidemic rats after 24 hr of 10 mg/kg oral dosing; no significant change; type: functional, organism-based; set-up: dose 10 mg/kg; method in brief: as §1
Rattus norvegicus [27] = experiment: Inhibition of plasma triglycerides in normolipidemic rats after 6 hr of 10 mg/kg oral dosing; type: functional; method in brief: as §1
Rattus norvegicus [28] = experiment: Inhibition of total cholesterol in normolipidemic rats after 24 hr of 10 mg/kg oral dosing; no significant change; type: functional, organism-based; set-up: dose 10 mg/kg; method in brief: as §1
Rattus norvegicus [29] = experiment: Inhibition of total cholesterol in normolipidemic rats after 6 hr of 10 mg/kg oral dosing; type: functional; method in brief: as §1
Canis familiaris [30] = experiment: Inhibition of plasma total cholesterol in the normolipidemic dogs after day 2 of oral administration of 5 mg/kg/ day.; type: functional, Canis lupus familiaris; method in brief: as §3
Canis familiaris [31] = experiment: Inhibition of plasma total cholesterol in the normolipidemic dogs after day 0 of oral administration of 5 mg/kg/day.; type: functional, Canis lupus familiaris; method in brief: as §3
Canis familiaris [32] = experiment: Inhibition of plasma total triglycerides in the normolipidemic dogs after day 3 of oral administration of 5 mg/kg/day.; type: functional, Canis lupus familiaris
Rattus norvegicus [33] = experiment: Inhibition of plasma triglycerides in normolipidemic rats after 2 hr of 10 mg/kg oral dosing; type: functional; method in brief: as §1
Canis familiaris [34] = experiment: Inhibition of plasma total triglycerides in the normolipidemic dogs after day 4 of oral administration of 5 mg/kg/day; type: functional, Canis lupus familiaris
Rattus norvegicus [35] = experiment: Inhibition of total cholesterol in normolipidemic rats after 2 hr of 10 mg/kg oral dosing; type: functional; method in brief: as §1
Rattus norvegicus [36] = experiment: as §2; type: functional, organism-based; set-up: dose 50 mg/kg; method in brief: as §1

Sequence of Apolipoprotein B-100 (Homo sapiens) (P04114 whole entry): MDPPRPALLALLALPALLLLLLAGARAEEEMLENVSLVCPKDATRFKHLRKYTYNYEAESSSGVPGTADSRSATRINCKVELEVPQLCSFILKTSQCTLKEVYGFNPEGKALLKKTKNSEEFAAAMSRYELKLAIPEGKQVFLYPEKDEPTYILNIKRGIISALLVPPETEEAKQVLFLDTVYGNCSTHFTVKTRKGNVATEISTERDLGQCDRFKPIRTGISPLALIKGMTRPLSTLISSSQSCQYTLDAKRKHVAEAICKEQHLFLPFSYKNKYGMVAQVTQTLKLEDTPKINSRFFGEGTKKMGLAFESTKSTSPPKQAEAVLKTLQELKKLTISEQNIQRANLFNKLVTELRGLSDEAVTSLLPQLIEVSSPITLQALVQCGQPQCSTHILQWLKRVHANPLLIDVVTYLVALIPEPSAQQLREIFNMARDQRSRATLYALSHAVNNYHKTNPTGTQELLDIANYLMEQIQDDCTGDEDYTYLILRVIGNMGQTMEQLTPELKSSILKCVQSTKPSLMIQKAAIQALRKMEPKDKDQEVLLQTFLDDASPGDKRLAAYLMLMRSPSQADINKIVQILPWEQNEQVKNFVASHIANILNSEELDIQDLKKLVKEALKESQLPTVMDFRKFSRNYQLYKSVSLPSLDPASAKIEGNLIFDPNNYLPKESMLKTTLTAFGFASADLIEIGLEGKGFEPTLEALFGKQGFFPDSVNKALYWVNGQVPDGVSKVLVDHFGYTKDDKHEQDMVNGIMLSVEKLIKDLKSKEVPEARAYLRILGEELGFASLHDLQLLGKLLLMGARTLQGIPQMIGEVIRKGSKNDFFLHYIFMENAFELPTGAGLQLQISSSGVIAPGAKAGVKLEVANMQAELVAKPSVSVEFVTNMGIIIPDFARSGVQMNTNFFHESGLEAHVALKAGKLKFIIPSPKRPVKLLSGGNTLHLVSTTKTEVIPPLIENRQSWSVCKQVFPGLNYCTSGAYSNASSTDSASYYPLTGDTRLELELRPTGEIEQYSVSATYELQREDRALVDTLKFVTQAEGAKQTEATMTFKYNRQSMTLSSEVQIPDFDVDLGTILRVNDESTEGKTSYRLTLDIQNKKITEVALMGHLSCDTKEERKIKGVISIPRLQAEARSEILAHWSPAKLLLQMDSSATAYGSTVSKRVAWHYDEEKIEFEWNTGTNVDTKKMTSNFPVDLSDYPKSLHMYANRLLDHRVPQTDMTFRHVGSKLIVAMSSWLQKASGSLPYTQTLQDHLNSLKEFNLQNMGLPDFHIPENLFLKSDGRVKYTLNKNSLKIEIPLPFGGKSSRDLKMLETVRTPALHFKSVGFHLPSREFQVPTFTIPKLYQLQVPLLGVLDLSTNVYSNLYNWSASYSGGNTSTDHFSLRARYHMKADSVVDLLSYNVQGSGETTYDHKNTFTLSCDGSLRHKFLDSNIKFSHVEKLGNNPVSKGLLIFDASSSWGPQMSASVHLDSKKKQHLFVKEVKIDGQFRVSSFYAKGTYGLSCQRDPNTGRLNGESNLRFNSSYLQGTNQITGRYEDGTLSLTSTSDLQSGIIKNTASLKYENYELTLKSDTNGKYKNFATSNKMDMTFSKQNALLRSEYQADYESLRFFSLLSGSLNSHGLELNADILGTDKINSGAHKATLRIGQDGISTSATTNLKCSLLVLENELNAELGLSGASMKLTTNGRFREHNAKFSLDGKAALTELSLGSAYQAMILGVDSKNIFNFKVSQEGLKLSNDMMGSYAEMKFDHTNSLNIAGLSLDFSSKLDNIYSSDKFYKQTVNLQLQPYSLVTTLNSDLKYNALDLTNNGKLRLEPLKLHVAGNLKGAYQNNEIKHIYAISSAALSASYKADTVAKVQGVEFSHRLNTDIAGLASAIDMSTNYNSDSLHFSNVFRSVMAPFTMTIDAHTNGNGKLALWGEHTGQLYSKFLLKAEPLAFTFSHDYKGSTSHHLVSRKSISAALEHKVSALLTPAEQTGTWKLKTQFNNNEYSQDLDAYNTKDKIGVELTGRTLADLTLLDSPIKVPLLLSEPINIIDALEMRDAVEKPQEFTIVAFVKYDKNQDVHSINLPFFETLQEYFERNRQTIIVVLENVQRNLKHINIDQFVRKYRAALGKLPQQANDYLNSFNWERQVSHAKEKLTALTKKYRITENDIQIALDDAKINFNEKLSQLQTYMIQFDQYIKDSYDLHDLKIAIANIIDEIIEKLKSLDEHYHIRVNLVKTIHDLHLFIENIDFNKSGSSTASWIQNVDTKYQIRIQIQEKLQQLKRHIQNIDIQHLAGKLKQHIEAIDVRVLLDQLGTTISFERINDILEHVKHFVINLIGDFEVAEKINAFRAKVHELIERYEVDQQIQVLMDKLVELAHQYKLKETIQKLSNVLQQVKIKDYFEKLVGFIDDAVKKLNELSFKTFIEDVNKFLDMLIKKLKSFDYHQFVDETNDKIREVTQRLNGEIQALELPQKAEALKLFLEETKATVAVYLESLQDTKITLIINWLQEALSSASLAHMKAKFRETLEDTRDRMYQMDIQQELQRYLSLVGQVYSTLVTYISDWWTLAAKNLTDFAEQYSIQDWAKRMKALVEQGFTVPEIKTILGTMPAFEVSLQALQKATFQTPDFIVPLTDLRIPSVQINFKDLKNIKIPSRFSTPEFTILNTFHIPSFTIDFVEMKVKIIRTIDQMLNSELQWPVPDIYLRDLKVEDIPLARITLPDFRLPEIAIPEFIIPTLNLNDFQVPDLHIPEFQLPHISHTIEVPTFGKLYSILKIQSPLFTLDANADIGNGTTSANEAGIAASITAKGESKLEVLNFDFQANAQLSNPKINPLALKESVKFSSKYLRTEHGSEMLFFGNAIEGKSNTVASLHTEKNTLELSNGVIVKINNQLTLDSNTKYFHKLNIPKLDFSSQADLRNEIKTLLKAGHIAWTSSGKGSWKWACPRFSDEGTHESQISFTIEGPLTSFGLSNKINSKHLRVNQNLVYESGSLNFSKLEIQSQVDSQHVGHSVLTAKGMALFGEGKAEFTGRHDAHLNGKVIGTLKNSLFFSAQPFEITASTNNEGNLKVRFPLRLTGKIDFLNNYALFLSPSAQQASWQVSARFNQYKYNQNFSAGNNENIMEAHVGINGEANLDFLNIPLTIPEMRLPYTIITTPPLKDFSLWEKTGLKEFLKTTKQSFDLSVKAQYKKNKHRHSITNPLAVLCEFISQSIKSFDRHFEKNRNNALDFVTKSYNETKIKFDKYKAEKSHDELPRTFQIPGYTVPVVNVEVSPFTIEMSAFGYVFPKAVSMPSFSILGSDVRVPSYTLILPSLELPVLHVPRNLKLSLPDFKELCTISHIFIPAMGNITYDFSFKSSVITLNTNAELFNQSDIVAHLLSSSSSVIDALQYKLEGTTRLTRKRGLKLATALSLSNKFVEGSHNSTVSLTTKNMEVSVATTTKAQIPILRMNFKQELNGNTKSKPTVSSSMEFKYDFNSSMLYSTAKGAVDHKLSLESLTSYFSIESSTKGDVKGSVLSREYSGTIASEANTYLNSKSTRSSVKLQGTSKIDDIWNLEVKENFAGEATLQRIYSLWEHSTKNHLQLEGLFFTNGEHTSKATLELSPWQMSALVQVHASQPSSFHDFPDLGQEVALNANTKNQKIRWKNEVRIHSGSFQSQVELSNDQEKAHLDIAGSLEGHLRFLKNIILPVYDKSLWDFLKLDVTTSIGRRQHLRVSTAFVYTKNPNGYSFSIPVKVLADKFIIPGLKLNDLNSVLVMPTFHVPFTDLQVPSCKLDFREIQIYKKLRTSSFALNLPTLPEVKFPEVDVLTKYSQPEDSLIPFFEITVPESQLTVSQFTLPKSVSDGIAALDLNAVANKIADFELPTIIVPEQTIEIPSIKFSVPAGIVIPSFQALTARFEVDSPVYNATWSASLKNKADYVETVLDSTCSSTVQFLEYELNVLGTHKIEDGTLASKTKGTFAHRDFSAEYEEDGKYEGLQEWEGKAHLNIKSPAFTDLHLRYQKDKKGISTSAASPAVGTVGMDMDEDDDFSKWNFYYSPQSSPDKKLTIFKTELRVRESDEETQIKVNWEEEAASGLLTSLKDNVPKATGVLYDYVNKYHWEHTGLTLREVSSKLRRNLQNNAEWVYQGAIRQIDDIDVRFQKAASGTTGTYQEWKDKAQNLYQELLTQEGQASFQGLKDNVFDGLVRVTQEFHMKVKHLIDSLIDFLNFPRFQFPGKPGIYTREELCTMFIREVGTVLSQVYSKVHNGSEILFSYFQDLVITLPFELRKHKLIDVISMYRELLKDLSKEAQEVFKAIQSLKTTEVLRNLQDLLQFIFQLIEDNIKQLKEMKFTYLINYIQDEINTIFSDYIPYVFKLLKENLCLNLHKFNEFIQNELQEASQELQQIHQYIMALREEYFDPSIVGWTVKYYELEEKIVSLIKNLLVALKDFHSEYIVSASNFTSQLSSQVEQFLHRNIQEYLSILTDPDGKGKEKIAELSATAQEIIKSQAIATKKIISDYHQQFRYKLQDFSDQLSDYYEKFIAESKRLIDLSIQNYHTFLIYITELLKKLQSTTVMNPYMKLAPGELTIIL

Row | Compound | NS (Rattus norvegicus [1]) | IC50 [2] | NS (Rattus norvegicus [3]) | NS (Rattus norvegicus [4]) | NS (Rattus norvegicus [5]) | NS (Rattus norvegicus [6]) | NS (Rattus norvegicus [7]) | Reduction (Rattus norvegicus [9]) | Reduction (Rattus norvegicus [10]) | Reduction (Rattus norvegicus [12]) | Reduction (Rattus norvegicus [15]) | Reduction (Rattus norvegicus [19]) | other results
1 | O=C(Nc1ccc2c(c1)C[C@@H](NS(=O)(=O)c1ccccc1)C2)c1ccccc1-c1ccc(C(F)(F)F)cc1 | no significant change | 0.65 µM | no significant change | no significant change | no significant change | no significant change | no significant change |  |  |  |  |  | 
2 | COC(=O)N[C@@H]1Cc2ccc(NC(=O)c3cccc(C)c3-c3ccc(C(F)(F)F)cc3)cc2C1 | no significant change | 0.07 µM |  |  |  |  | no significant change | 43% | 74% | 78% | 27% |  | Reduction (Rattus norvegicus [8]): 33%; Reduction (Rattus norvegicus [11]): 45%; NS (Rattus norvegicus [13]): no significant change; NS (Rattus norvegicus [14]): no significant change; Reduction (Rattus norvegicus [16]): 85%; Reduction (Rattus norvegicus [17]): 71%
3 | Cc1cccc(C(=O)Nc2ccc3c(c2)C[C@H](NCc2ccccn2)C3)c1-c1ccc(C(F)(F)F)cc1 |  | 0.41 µM |  |  |  |  |  |  |  |  |  |  | inhibition [18]: 30%
4 | COC(=O)NC1CCc2ccc(NC(=O)c3cc(C)cc(C)c3-c3ccc(C(F)(F)F)cc3)cc2CC1 (stereo not drawn) |  | 0.02 µM |  |  |  |  |  | 21% | 44% | 73% | 17% | 36% | Reduction (Rattus norvegicus [20]): 22%
5 | COC(=O)N[C@H]1Cc2ccc(NC(=O)c3cc(C)ccc3-c3ccc(C(F)(F)F)cc3)cc2C1 |  | 0.17 µM | no significant change | no significant change | no significant change | no significant change | no significant change |  |  |  |  |  | NS (Rattus norvegicus [21]): no significant change
6 | Cc1cccc(C(=O)Nc2ccc3c(c2)C[C@H](NS(=O)(=O)c2cccs2)C3)c1-c1ccc(C(F)(F)F)cc1 |  | 0.05 µM |  |  |  |  |  |  |  |  |  | 76% | Reduction (Rattus norvegicus [8]; 5 mg/kg): 25% and 23%; Lipid level (Canis familiaris [22]): <24 mg/dL; Lipid level (Canis familiaris [23]): 31 mg/dL; Lipid level (Canis familiaris [24]): <72 mg/dL; Lipid level (Canis familiaris [25]): <70 mg/dL; NS (Rattus norvegicus [26]): no significant change; Reduction (Rattus norvegicus [27]): 56%; Reduction (Rattus norvegicus [10]; 50 mg/kg): 83% and 56%; Reduction (Rattus norvegicus [11]; 5 mg/kg): 50% and 34%; Reduction (Rattus norvegicus [12]; 50 mg/kg): 88% and 83%; NS (Rattus norvegicus [28]): no significant change; Reduction (Rattus norvegicus [29]): 39%; Lipid level (Canis familiaris [30]): <81 mg/dL; NS (Rattus norvegicus [14]): no significant change; Lipid level (Canis familiaris [31]): 120 mg/dL; Lipid level (Canis familiaris [32]): <24 mg/dL; Reduction (Rattus norvegicus [33]): 83%; Lipid level (Canis familiaris [34]): <20 mg/dL; Reduction (Rattus norvegicus [35]): 26%
7 | COC(=O)NCC1Cc2ccc(NC(=O)c3cccc(C)c3-c3ccc(C(F)(F)F)cc3)cc2C1 (stereo not drawn) | no significant change | 0.024 µM | no significant change | no significant change |  | no significant change | no significant change |  |  | 49% |  |  | 
8 | Cc1cc(C)c(-c2ccc(C(F)(F)F)cc2)c(C(=O)Nc2ccc3c(c2)C[C@H](NS(=O)(=O)c2cccs2)C3)c1 |  | 0.02 µM |  |  |  |  |  | 34% | 48% | 77% | 21% | 46% | Reduction (Rattus norvegicus [20]): 47%
9 | COC(=O)NCCC1Cc2ccc(NC(=O)c3cccc(C)c3-c3ccc(C(F)(F)F)cc3)cc2C1 (stereo not drawn) | no significant change | 0.07 µM | no significant change | no significant change | no significant change | no significant change |  |  |  |  |  |  | NS (Rattus norvegicus [36]): no significant change

From ChEMBL document CHEMBL1134325, “Diaminoindanes as microsomal triglyceride transfer protein inhibitors” (J Med Chem, 2001)
